Activity calls are given as the source filed them. The calls are words filed in the database; no cut-off is given here.
Legend:
[1] = tested on: Ehrlich; experiment: Antitumor activity against mouse EAC cells transplanted in Albino mouse assessed as decrease in number of living cells at 10 mg/kg, po QD for 2 weeks using trypan blue staining by Neubauer hemocytometry relative to control; assay type: functional, organism-based; design: dose 10 mg/kg
Outline: (§1)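 Female albino mice each received 0.2 ml EAC ascites intraperitoneally (stock aliquot diluted 1:50 in saline). Dosing was 10 mg/kg in 10% DMSO by gastric intubation, daily for 2 weeks from the day of inoculation, against a 10% DMSO vehicle group (12 mice per group). At the end, under ether, 0.2 ml saline was given ip and ascites aspirated 1 min later. Aliquot volume was measured. Live and dead cells were counted by trypan blue on a Neubauer haemocytometer. Mean ± SE, LSD.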

[2] = tested on: Ehrlich; experiment: Induction of apoptosis in mouse EAC cells transplanted in Albino mouse assessed as increase in p53 level at 10 mg/kg, po QD for 2 weeks […] relative to control; assay type: functional, organism-based; design: dose 10 mg/kg
[3] = Antitumor activity against mouse EAC cells transplanted in Albino mouse assessed as increase in cell mortality rate at 10 mg/kg, po QD for 2 weeks using trypan blue staining by Neubauer hemocytometry relative to control; assay type: functional, Ehrlich
Outline: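 Female albino mice given 0.2 ml EAC (1:50 dilution in saline of aliquot from stock mice) i.p.; dosed orally by gastric intubation in 10% DMSO daily for 2 weeks from day of inoculation, vehicle controls. At end, ascites collected after 0.2 ml saline i.p. under ether; alive/dead cells counted by trypan blue exclusion, percent dead per mouse; mean ± SE, LSD test.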

[4] = Growth inhibition of mouse EAC cells at 25 ug/ml after 2 hrs using trypan blue staining by Neubauer hemocytometry; assay type: functional; conditions: Ehrlich, read-out: GI
Outline: (§2)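 EAC cells at 2.5 × 10^5 cells/ml in PBS were exposed to three compound concentrations for 2 h at 37 °C in 5% CO2. An equal volume of trypan blue was then added. Stained (dead) and unstained cells were counted on a Neubauer haemocytometer, and percent dead cells was calculated per test.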

[5] = tested on: Ehrlich; experiment: Antitumor activity against mouse EAC cells transplanted in Albino mouse assessed as decrease in total number of cells at 10 mg/kg, po QD for 2 weeks using trypan blue staining by Neubauer hemocytometry relative to control; assay type: functional, organism-based; design: dose 10 mg/kg; outline: as §1
[6] = Antitumor activity against mouse EAC cells transplanted in Albino mouse assessed as decrease in EAC-aliquot volume at 10 mg/kg, po QD for 2 weeks relative to control (Rvb= 5.77+/-0.39 ml); assay type: functional, Ehrlich; outline: as §1
[7] = tested on: Ehrlich; experiment: Induction of apoptosis in mouse EAC cells transplanted in Albino mouse assessed as decrease in Bcl-2 level in cytoplasm of cells at 10 mg/kg, po QD for 2 weeks […] relative to control; assay type: functional, organism-based; design: dose 10 mg/kg
[8] = tested on: HepG2; experiment: Cytotoxicity against human HepG2 cells after 48 hrs by sulforhodamine B assay; assay type: functional, cell-based
Outline: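 HepG2 monolayers were treated with graded concentrations (0–100 range) for 48 h at 37 °C. Cells were then fixed and stained with sulforhodamine B, excess dye was removed with acetic acid, and bound dye was dissolved in Tris-EDTA for colorimetric reading. Survival fraction was plotted against concentration.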

[9] = Growth inhibition of mouse EAC cells at 100 ug/ml after 2 hrs using trypan blue staining by Neubauer hemocytometry; assay type: functional; conditions: Ehrlich, read-out: GI; outline: as §2
[10] = tested on: Ehrlich; experiment: Antitumor activity against mouse EAC cells transplanted in Albino mouse assessed as increase in number of dead cells at 10 mg/kg, po QD for 2 weeks using trypan blue staining by Neubauer hemocytometry relative to control; assay type: functional, organism-based; design: dose 10 mg/kg; outline: as §1
[11] = Toxicity in Albino mouse assessed as mortality after 48 hrs; assay type: organism-based; conditions: in vivo
[12] = Antitumor activity against mouse EAC cells transplanted in Albino mouse assessed as increase in survival at 10 mg/kg, po QD for 2 weeks relative to control; assay type: functional, Ehrlich
Outline: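 Female albino mice inoculated i.p. with 0.2 ml 1:50 saline-diluted EAC; oral gavage in 10% DMSO daily between 10 and 12 AM for 2 successive weeks from inoculation day; vehicle-treated controls (12 mice per group). Survival percent = survived/total animals × 100.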

[13] = Growth inhibition of mouse EAC cells at 50 ug/ml after 2 hrs using trypan blue staining by Neubauer hemocytometry; assay type: functional; conditions: Ehrlich, read-out: GI; outline: as §2

For `c1nc2nnnn2c2c1CCCC2`, the Activity [1] was “Active”, the Activity [2] was “Active” and the Activity [3] was 8.24%. For the same compound, the inhibition of growth at 25 µg/mL [4] was 10%, the Activity [5] was “Active” and the Activity [6] was 2.52 mL. The Activity [7] was “Active”, the Activity [8] was “Dose-dependent effect” and the inhibition of growth at 100 µg/mL [9] was 45%. The Activity [10] was “Active”, the LD50 at 48 h [11] was 500 mg/kg and the Activity [12] was 83.33%. It also gave an inhibition of growth at 50 µg/mL [13] of 25%.

Reference: ChEMBL document CHEMBL1156963, “Regioselective one-pot synthesis and anti-proliferative and apoptotic effects of some novel tetrazolo[1,5-a]pyrimidine derivatives” (Bioorg Med Chem, 2010)
